From ChEMBL document CHEMBL3421573, “Synthesis of new ent-labdane diterpene derivatives from andrographolide and evaluation on cytotoxic activities” (Bioorg Med Chem Lett, 2015)

Assays:
Format in all cases: functional, cell-based
[1] = Cytotoxicity against human NTUB1 cells after 48 hrs by MTT assay; details: NTUB1, 48 h
Outline: (§1)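 Samples dissolved in DMSO (0.1%); cis-platin included as positive control. IC50 taken as the drug concentration giving 50% growth inhibition, in µM.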

MCF7 = experiment: Cytotoxicity against human MCF7 cells after 48 hrs by MTT assay; outline: as §1
MDA-MB-231 = experiment: Cytotoxicity against human MDA-MB-231 cells after 48 hrs by MTT assay; outline: as §1
[2] = Cytotoxicity against human NP14 cells after 48 hrs by MTT assay; details: NP14, 48 h; outline: as §1
[3] = Homo sapiens, MCF7, 48 h, read-out: IC50
[4] = Homo sapiens, MDA-MB-231, 48 h, read-out: IC50

`C=C1CC[C@@H]2[C@](C)(CO)[C@H](O)CC[C@@]2(C)[C@@H]1C/C=C1/C(=O)OC[C@H]1O` [ANDROGRAPHOLIDE] gave an IC50 [1] of 32.5 µM, an IC50 (MCF7; [3]) of 30.8 µM and an IC50 (MDA-MB-231; [4]) of 16.6 µM. For the same compound, the IC50 [2] was 21.2 µM.

Compound `C=C1CC[C@@H]2[C@](C)(COC(=O)c3ccc(OC)cc3)[C@H](O)CC[C@@]2(C)[C@@H]1CCc1ccoc1` has an IC50 [1] of 26.3 µM, an IC50 (MCF7; [3]) of 25.2 µM and an IC50 (MDA-MB-231; [4]) of 28.6 µM. It also gave an IC50 [2] of 40.4 µM.

In the case of `C=C1CC[C@@H]2[C@](C)(COC(=O)CC)[C@H](OC(=O)CC)CC[C@@]2(C)[C@@H]1CC(OC(=O)CC)c1ccoc1` (some centres undefined), the IC50 [1] is reported as 89.7 µM, the IC50 (MCF7; [3]) is reported as greater than 100 µM and the IC50 (MDA-MB-231; [4]) is reported as greater than 100 µM. It also gave an IC50 [2] of 43.1 µM.

In the case of `C[C@]1(CO)[C@H]2CCC(=O)[C@@H](CCc3ccoc3)[C@]2(C)CC[C@H]1O`, the IC50 [1] is reported as greater than 100 µM, the IC50 (MCF7; [3]) is reported as greater than 100 µM and the IC50 (MDA-MB-231; [4]) is reported as 56.3 µM. For the same compound, the IC50 [2] was greater than 100 µM.

`C=C1CC[C@H]2[C@@](C)(CCC(=O)[C@@]2(C)CO)[C@@H]1CCc1ccoc1` gave an IC50 [1] of 63.1 µM, an IC50 (MCF7; [3]) of 87.3 µM and an IC50 (MDA-MB-231; [4]) of 71.2 µM. It also gave an IC50 [2] of 43.2 µM.

For `C=C1CC[C@@H]2[C@](C)(CO)[C@H](O)CC[C@@]2(C)[C@@H]1CC(O)C1=CCOC1=O` (some centres undefined), the IC50 [1] was 14.9 µM, the IC50 (MCF7; [3]) was 78 µM and the IC50 (MDA-MB-231; [4]) was 27.6 µM. For the same compound, the IC50 [2] was 49.4 µM.

`C=C1CC[C@@H]2[C@](C)(COC(=O)CC)[C@H](OC(=O)CC)CC[C@@]2(C)[C@@H]1CCc1ccoc1` showed an IC50 [1] of 42.9 µM, an IC50 (MCF7; [3]) greater than 100 µM and an IC50 (MDA-MB-231; [4]) of 40.4 µM. For the same compound, the IC50 [2] was 94.2 µM.

`C=C1CC[C@@H]2[C@](C)(CO)[C@H](O)CC[C@@]2(C)[C@@H]1CCc1ccoc1` gave an IC50 [1] of 39.8 µM, an IC50 (MCF7; [3]) of 79.5 µM and an IC50 (MDA-MB-231; [4]) greater than 100 µM. It also gave an IC50 [2] of 53.3 µM.

Work on `C=C1CC[C@@H]2[C@](C)(COC(c3ccccc3)(c3ccccc3)c3ccccc3)[C@H](OC(C)=O)CC[C@@]2(C)[C@@H]1CC(OC(C)=O)C1=CCOC1=O` (some centres undefined) yielded an IC50 [1] of 8.45 µM, an IC50 (MCF7; [3]) of 6.41 µM and an IC50 (MDA-MB-231; [4]) of 6.37 µM. For the same compound, the IC50 [2] was 14.3 µM.

For `C=C1CC[C@@H]2[C@](C)(COC(=O)c3ccc([N+](=O)[O-])cc3)[C@H](OC(=O)c3ccc([N+](=O)[O-])cc3)CC[C@@]2(C)[C@@H]1CCc1ccoc1`, the IC50 [1] was greater than 100 µM, the IC50 (MCF7; [3]) was greater than 100 µM and the IC50 (MDA-MB-231; [4]) was greater than 100 µM. The IC50 [2] was greater than 100 µM.

With `C=C1CC[C@@H]2[C@](C)(CO)[C@H](O)CC[C@@]2(C)[C@@H]1CCC1=CCOC1=O` [DEOXYANDROGRAPHOLIDE] the IC50 [1] was greater than 100 µM, the IC50 (MCF7; mcf7) was “Not Active” and the IC50 (MDA-MB-231; mda-mb-231) was “Not Active”. It also gave an IC50 [2] greater than 100 µM.

For `C=C1[C@H](O)C[C@@H]2[C@](C)(COC(=O)CC)[C@H](OC(=O)CC)CC[C@@]2(C)[C@@H]1CCc1ccoc1`, the IC50 [1] was 29.6 µM, the IC50 (MCF7; [3]) was 44 µM and the IC50 (MDA-MB-231; [4]) was 40.9 µM. It also gave an IC50 [2] of 27.7 µM.

Work on `C=C1CC[C@@H]2[C@](C)(COC(=O)COc3ccccc3)[C@H](O)CC[C@@]2(C)[C@@H]1CCc1ccoc1` yielded an IC50 [1] greater than 100 µM, an IC50 (MCF7; [3]) of 36.8 µM and an IC50 (MDA-MB-231; [4]) of 35 µM. The IC50 [2] was 18.6 µM.

In the case of `C=C1CC[C@@H]2[C@](C)(COC(=O)C(Cl)Cl)[C@H](OC(=O)C(Cl)Cl)CC[C@@]2(C)[C@@H]1CCc1ccoc1`, the IC50 [1] is reported as 11.2 µM, the IC50 (MCF7; [3]) is reported as 22.9 µM and the IC50 (MDA-MB-231; [4]) is reported as 2.64 µM. It also gave an IC50 [2] of 4.42 µM.

For `C=C1CC[C@@H]2[C@](C)(CO)[C@H](O)CC[C@@]2(C)[C@@H]1CC(O)c1ccoc1` (some centres undefined), the IC50 [1] was greater than 100 µM, the IC50 (MCF7; [3]) was greater than 100 µM and the IC50 (MDA-MB-231; [4]) was greater than 100 µM. For the same compound, the IC50 [2] was greater than 100 µM.

With `C=C1CC[C@@H]2[C@](C)(COC(=O)c3ccc([N+](=O)[O-])cc3)[C@H](O)CC[C@@]2(C)[C@@H]1CCc1ccoc1` the IC50 [1] was 23.8 µM, the IC50 (MCF7; [3]) was 62.1 µM and the IC50 (MDA-MB-231; [4]) was 37.5 µM. For the same compound, the IC50 [2] was 80.9 µM.
